Data from BindingDB's records for doi:10.1021/jm9802620 (University of Washington, 1998).

Key:
[1] = molecular target: Glyceraldehyde-3-phosphate dehydrogenase (GAPDH); test: Inhibitory activity measured for Glyceraldehyde-3-phosphate dehydrogenase (GAPDH) in Leishmania. mexicana
Summary of the method: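 Recombinant glycosomal GAPDH of L. mexicana, T. cruzi or T. brucei; human enzyme from erythrocytes. NADH formation followed at 340 nm, 21 °C, in 0.1 M triethanolamine-HCl pH 7.6 with DTT, NaN3, MgSO4, EDTA, 10 mM K2HPO4, 0.8 mM glyceraldehyde-3-phosphate, 0.19 mM NAD+, 5% DMSO. Reaction started with enzyme. IC50 from 0–1 min initial rates at ≥5 inhibitor levels versus DMSO control.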

[2] = molecular target: Glyceraldehyde-3-phosphate dehydrogenase (GAPDH); test: Inhibitory activity was measured for Glyceraldehyde-3-phosphate dehydrogenase (GAPDH) in Leishmania. mexicana.

| IC50 [1] [mM] | IC50 [2] [mM] | Compound |
| --- | --- | --- |
| 0.36 |  | OC[C@H]1OC(n2cnc3c(N[C@@H]4CCCc5ccccc54)ncnc32)[C@H](O)[C@@H]1O (stereo not given in full) |
|  | 3.7 | CC(C)CCNc1ncnc2c1ncn2C1O[C@H](CO)[C@@H](O)[C@H]1O (stereo not given in full) |
| 0.7 |  | Cc1cccc(CNc2ncnc3c2ncn3C2O[C@H](CO)[C@@H](O)[C@H]2O)c1 (stereo not given in full) |
| > 5 |  | CC(C)=CCNc1ncnc2c1ncn2C1O[C@H](CO)[C@@H](O)[C@H]1O (stereo not given in full) |
| 3.1 |  | Nc1ccc(CNc2ncnc3c2ncn3C2O[C@H](CO)[C@@H](O)[C@H]2O)cc1 (stereo not given in full) |
